Each block holds one molecule with its values, some of them ahead of it.
Legend:
L1210 [1] = assay: In vitro Anti Neoplastic Activity against L1210 murine leukemia Cell lines; format: functional, cell-based; settings: Mus musculus
Procedure, shortened: (§1)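 SRB growth assay. Cell lines were grown as monolayers in RPMI-1640 with 5% FCS, 5% NuSerum IV, 20 mM HEPES and 2 mM glutamine, and seeded at 400–1200 cells/well. They attached for 15–18 h before drug. Ten concentrations over 5 logs were tested, with final DMSO ≤0.25%. Exposure was 72 h at 37 °C. Cells were TCA-fixed, stained with sulforhodamine B and read at OD 570 nm. IC50 is 50% growth inhibition.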

A121 [2] = assay: In vitro Antineoplastic Activity against Human ovarian carcinoma A121 Cell lines; format: functional, cell-based
[3] = tested on: Trypanosoma brucei brucei; assay: In vitro antitrypanosomal activity against Trypanosomal 110 (EATRO)strain at a dose of 100 uM; format: functional
HT-29 [4] = assay: In vitro Antineoplastic Activity in Human Colon adenocarcinoma HT-29 Cell lines; format: functional, cell-based; procedure, shortened: as §1
A549 [5] = assay: In vitro Antineoplastic Activity against Human non small cell lung carcinoma A549 Cell lines; format: functional, cell-based
[6] = tested on: Trypanosoma brucei rhodesiense; assay: In vitro antitrypanosomal activity against Trypanosomal 243 (KETRI)strain at a dose of 100 uM; format: functional
MCF7 [7] = assay: In vitro Anti Neoplastic Activity against Human Breast adenocarcinoma MCF-7 Cell lines; format: functional, cell-based; procedure, shortened: as §1
MCF7 [8] = assay: In vitro Anti Neoplastic Activity against Adriamycin resistant Human Breast adenocarcinoma MCF7-Adr Cell lines; format: functional, cell-based; procedure, shortened: as §1
MCF7 [9] = assay: In vitro Neoplastic Anti Activity against Human Breast adenocarcinoma MCF-7 Cell lines; format: functional, cell-based
[10] = tested on: Trypanosoma brucei rhodesiense; assay: Mean survival days against T.b. rhodesiense KETRI 243 tested in mice after intra peritoneal administration at 25 mg/kg for 7 days.; format: functional
[11] = tested on: Trypanosoma brucei rhodesiense; assay: Mean survival days against T.b. rhodesiense KETRI 243 tested in mice after intra peritoneal administration at 50 mg/kg for 7 days.; format: functional
[12] = tested on: Trypanosoma brucei rhodesiense; assay: Mean survival days against T.b. rhodesiense KETRI 243 tested in mice after intra peritoneal administration at 100 mg/kg for 7 days.; format: functional
L1210 [13] = assay: In vitro inhibition of AdoMetDC derived from L1210 Murine Leukemia Cells.; format: functional; settings: Mus musculus, read-out: ID50 (the source's name)
HT-29 [14] = assay: In vitro Neoplastic Anti Activity in Human Colon adenocarcinoma HT-29 Cell lines; format: functional, cell-based
[15] = tested on: Trypanosoma brucei rhodesiense; assay: In vitro antitrypanosomal activity against Trypanosomal 243 (KETRI)strain; format: functional, organism-based
[16] = tested on: Trypanosoma brucei brucei; assay: In vitro antitrypanosomal activity against Trypanosomal 110 (EATRO)strain; format: functional, organism-based
Mus musculus [17] = assay: Ratio of number of mice cured to that of total treated with the compound at 100 mg/kg for 7 days; format: functional
MCF7 [18] = assay: In vitro Antineoplastic Activity against Adriamycin resistant Human Breast adenocarcinoma MCF7-Adr Cell lines; format: functional, cell-based
[19] = tested on: Trypanosoma brucei brucei; assay: Mean survival days against T.b. peritoneal administration at 25 mg/kg for 3 days.; format: functional
Mus musculus [20] = assay: Ratio of number of mice cured to that of total treated with the compound at 50 mg/kg for 3 days; format: functional
[21] = tested on: Trypanosoma brucei brucei; assay: Mean survival days against T.b. peritoneal administration at 50 mg/kg for 3 days.; format: functional
Mus musculus [22] = assay: Ratio of number of mice cured to that of total treated with the compound at 25 mg/kg for 7 days; format: functional
[23] = tested on: Trypanosoma brucei rhodesiense; assay: In vitro antitrypanosomal activity against Trypanosomal 243 As 10e-3 (KETRI)strain; format: functional, organism-based
[24] = tested on: Human immunodeficiency virus 1; assay: In Vitro Anti-HIV activity of the compound; format: functional; settings: read-out: ED50 (the source's name)
Mus musculus [25] = assay: Ratio of number of mice cured to that of total treated with the compound at 10 mg/kg for 3 days; format: functional
CCRF-CEM = assay: Concentration that causes morphological changes in noninfected CEM-SS cells; format: functional; settings: Homo sapiens, read-out: TC50 (the source's name)
Mus musculus [26] = assay: Ratio of number of mice cured to that of total treated with the compound at 25 mg/kg for 3 days; format: functional
[27] = tested on: Trypanosoma brucei brucei; assay: Mean survival days against T.b. peritoneal administration at 10 mg/kg for 3 days.; format: functional
[28] = tested on: Trypanosoma brucei rhodesiense; assay: In vitro antitrypanosomal activity against Trypanosomal 269 (KETRI)strain; format: functional, organism-based
Mus musculus [29] = assay: Ratio of number of mice cured to that of total treated with the compound at 50 mg/kg for 7 days; format: functional
[30] = Differential selectivity as the ratio of TC50 value to that of EC50 value.; format: functional
Procedure, shortened: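 Syncytial plaque assay: log-phase CEM-SS cells were PBS-washed and plated at 50 000 per well in serum-free RPMI-1640 on poly-L-lysine-coated wells (30 min, 37 °C). They were inoculated with HIV-1 (60–90 PFU) for 120 min, then overlaid with compound in growth medium (2-fold dilutions, 0.00015–20 μM). A second overlay followed on day 3, with 5 days total. EC50 is 50% inhibition of plaque formation. TC50 is morphological change in noninfected CEM-SS cells.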

A549 [31] = assay: In vitro anti Neoplastic Activity against Human non small cell lung carcinoma A549 Cell lines; format: functional, cell-based; procedure, shortened: as §1
HT-29 [32] = assay: In vitro anti Neoplastic Activity in Human Colon adenocarcinoma HT-29 Cell lines; format: functional, cell-based; procedure, shortened: as §1
MCF7 [33] = assay: In vitro anti Neoplastic Activity against Human Breast adenocarcinoma MCF-7 Cell lines; format: functional, cell-based; procedure, shortened: as §1
A121 [34] = assay: In vitro anti Neoplastic Activity against Human ovarian carcinoma A121 Cell lines; format: functional, cell-based; procedure, shortened: as §1
MCF7 [35] = assay: In vitro anti Neoplastic Activity against Adriamycin resistant Human Breast adenocarcinoma MCF7-Adr Cell lines; format: functional, cell-based; procedure, shortened: as §1
[36] = tested on: Trypanosoma brucei rhodesiense; assay: In vitro anti trypanosomal activity against Trypanosomal 269 (KETRI)strain; format: functional, organism-based
[37] = tested on: Trypanosoma brucei rhodesiense; assay: In vitro anti trypanosomal activity against Trypanosomal 243 (KETRI)strain; format: functional, organism-based
[38] = tested on: Trypanosoma brucei brucei; assay: In vitro anti trypanosomal activity against Trypanosomal 110 (EATRO)strain; format: functional, organism-based
[39] = tested on: Trypanosoma brucei rhodesiense; assay: In vitro anti trypanosomal activity against Trypanosomal 243 As 10e-3 (KETRI)strain; format: functional, organism-based
HT-29 [40] = assay: In vitro Anti Neoplastic Activity in Human Colon adenocarcinoma HT-29 Cell lines; format: functional, cell-based; procedure, shortened: as §1
A121 [41] = assay: In vitro Anti Neoplastic Activity against Human ovarian carcinoma A121 Cell lines; format: functional, cell-based; procedure, shortened: as §1
A549 [42] = assay: In vitro Anti Neoplastic Activity against Human non small cell lung carcinoma A549 Cell lines; format: functional, cell-based; procedure, shortened: as §1
[43] = tested on: Trypanosoma brucei brucei; assay: In Vitro inhibition of Trypanosomal 110 (EATRO)strain by the compound at a dose of 100 uM; format: functional
L1210 [44] = assay: In Vitro inhibition of L1210 Murine Leukemia Cells by the compound at a dose of 100 uM; format: functional; settings: Mus musculus
[45] = tested on: Trypanosoma brucei rhodesiense; assay: In Vitro inhibition of Trypanosomal 243 (KETRI)strain by the compound at a dose of 100 uM; format: functional

- IC50 (A549 [31]): > 100 µM
- IC50 (HT-29 [32]): > 100 µM
- IC50 (L1210 [13]): > 100 µM
- IC50 (MCF7 [33]): > 100 µM
- IC50 (A121 [34]): > 100 µM
- IC50 (MCF7 [35]): > 100 µM
- IC50 [36]: 11 µM
- IC50 [37]: 6.6 µM
- IC50 [38]: 10 µM
- IC50 [39]: 0.96 µM
Compound: CN(C/C=C\CN)CCOCn1cnc2c(N)nc(N)nc21

- IC50 (HT-29 [40]): > 100 µM
- IC50 [36]: 3.8 µM
- IC50 (A121 [41]): > 100 µM
- IC50 (A549 [42]): > 100 µM
- IC50 (MCF7 [7]): > 100 µM
- IC50 [37]: 4.6 µM
- IC50 (MCF7 [8]): > 100 µM
- IC50 [38]: 1.8 µM
- IC50 [39]: 2.9 µM
Compound: CC(=O)OCC(CN(C)C/C=C\CN)OC(COC(C)=O)n1cnc2c(N)ncnc21 (stereo unspecified)

- IC50 (L1210 [1]): > 600 µM
- IC50 (A549 [31]): > 100 µM
- IC50 (HT-29 [32]): > 100 µM
- IC50 (MCF7 [33]): > 100 µM
- IC50 (A121 [34]): > 100 µM
- IC50 (MCF7 [35]): > 100 µM
Compound: CN(Cc1ccc(CN)cc1)C[C@H]1OC(n2cnc3c(N)ncnc32)[C@H](O)[C@@H]1O (stereo partly specified)
- inhibition at 100 µM [43]: 21%
- inhibition at 100 µM (L1210 [44]): 21%
- inhibition at 100 µM [45]: 23%

Continued, molecule first:

Compound: CNC[C@H]1OC(n2cnc3c(N)ncnc32)[C@H](O)[C@@H]1O (stereo partly specified)
- IC50 (L1210 [1]): > 600 µM
- IC50 (A121 [2]): > 100 µM
- inhibition at 100 µM [3]: 44%
- IC50 (HT-29 [4]): > 100 µM
- IC50 (A549 [5]): > 100 µM
- inhibition at 100 µM [6]: 26%
- IC50 (MCF7 [7]): > 100 µM
- IC50 (MCF7 [8]): > 100 µM

Compound: CN(C/C=C\CN)C[C@H]1O[C@@H](n2cnc3c(N)ncnc32)[C@H](O)[C@@H]1O
- IC50 (MCF7 [9]): > 100 µM
- MSD [10]: 31 days
- MSD [11]: 31.3 days
- MSD [12]: 32 days
- IC50 (L1210 [13]): 0.078 µM
- IC50 (HT-29 [14]): > 100 µM
- IC50 (A121 [2]): > 100 µM
- IC50 [15]: 0.04 µM
- IC50 [16]: 0.1 µM
- No. cured/total (Mus musculus [17]): 4
- IC50 (MCF7 [18]): 200 µM
- MSD [19]: >34 days
- No. cured/total (Mus musculus [20]): 5
- MSD [21]: >34 days
- No. cured/total (Mus musculus [22]): 2
- IC50 [23]: 0.1 µM
- EC50 [24]: 0.93 µM
- No. cured/total (Mus musculus [25]): 4
- CC50 (CCRF-CEM): < 6.25 µM
- No. cured/total (Mus musculus [26]): 5
- MSD [27]: 12 days
- IC50 [28]: 0.22 µM
- No. cured/total (Mus musculus [29]): 2
- Selectivity [30]: 6.7
- IC50 (A549 [5]): 3 µM
